Where two headings read alike, the source gives them in different places.
Tests used:
[1] = test system: B cells in human whole blood; test: Anti-IgD-induced B-cell activation; format: cell-based; settings: read-out: IC50, B-cell activation in whole blood, stimulated cells
[2] = test system: CD19+ B cells from human PBMC; test: Anti-IgD-induced B-cell activation; format: cell-based; settings: read-out: IC50, CD69 induction on B cells
Summary of the method: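 PBMCs from healthy donors were isolated by density gradient. They were incubated for 30 min with titrating concentrations of test compound or DMSO, then stimulated overnight at 37°C with rabbit F(ab′)2 anti-human IgD (5 μg mL−1). After Fc block and staining for 30 min on ice, the frequency of CD69+ cells among CD19+ B cells was measured by flow cytometry.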

[3] = test system: B220+ mouse splenic B cells; test: Anti-IgM-induced B-cell activation; format: cell-based; settings: read-out: IC50, CD69 induction on B cells
Summary of the method: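 Splenic B cells were bead-isolated from OTII mice and pre-treated with test compound for 30 min at 37°C. They were incubated on ice with biotinylated goat F(ab′)2 anti-mouse IgM (10 μg mL−1, 15 min), then OVA-conjugated anti-biotin (10 min), with compound present throughout. They were co-cultured with dye-labelled CD4+ T cells for 72 h at 37°C. The frequency of CD69+ B220+ B cells was measured by flow cytometry.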

[4] = test system: B cells in mouse whole blood; test: Anti-IgD-induced B-cell activation; format: cell-based; settings: read-out: IC50, CD62L downregulation on B cells
[5] = test system: CD4+ and CD8+ T cells from human PBMCs; test: Anti-CD3/anti-CD28-mediated T-cell activation counter-screen; format: cell-based; settings: anti-CD3 and anti-CD28 overnight, concentrations up to 10 μM
Summary of the method: (§1)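 Human PBMCs were pre-treated for 30 min with titrating concentrations of test compound. They were then stimulated overnight at 37°C with soluble anti-CD28 (CD28.2, 5 μg mL−1) and plate-bound anti-CD3 (HIT3a, 0.5 µg mL−1). CD69 on CD4+ and CD8+ T cells and on CD19+ B cells was measured by flow cytometry.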

[6] = test system: CD19+ B cells from human PBMCs; test: Antigen-independent B-cell activation by anti-CD3/anti-CD28-activated T cells; format: cell-based
Summary of the method: as §1

purified human B cells = test: Human B-cell proliferation; format: cell-based; settings: 100 nM added at time of activation; TLR9 or anti-IgM/CD40L with IL-4 or IL-21
Summary of the method: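 Healthy-donor B cells were enriched untouched and labelled with CFSE. Stimuli were CpG ODN 2006, or F(ab′)2 anti-IgM (1 µg mL−1), or anti-IgM/MEGACD40L (1 μg mL−1) with IL-4 or IL-21 (each 20 ng mL−1). Cells were cultured with or without 100 nm test compound in serum-free X-VIVO 10 for 3–5 days, then analysed by flow cytometry.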

[7] = test system: mouse splenic B cells and OTII CD4+ T cells; test: BCR-mediated antigen presentation to T cells; format: cell-based; settings: read-out: IC50, BCR-mediated antigen presentation to OVA323-339-specific T cells (T-cell proliferation)
[8] = test system: basophils in human whole blood; test: FcεR-mediated basophil degranulation; format: cell-based; settings: read-out: IC50, anti-IgE-mediated basophil degranulation (CD63)
[9] = test system: NP-specific IgM antibody titres; test: NP-Ficoll T cell-independent; format: in vivo; settings: mouse, oral BID for 10 days
[10] = test system: splenic germinal center B cells; test: Sheep red blood cell thymus-dependent immunisation model; format: in vivo; settings: mouse, 8 days BID, all doses tested
Summary of the method: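 Mice were dosed orally BID at 10 mL kg−1 with test compound or vehicle from day 1 to day 9. On day 2 they received washed sheep red blood cells i.p. (2 × 10⁹ cells). Spleens were collected on day 9, 3 h after the last dose. Germinal centre B cells (CD3−CD19+B220+CD38lowGL7+CD95+) were enumerated by flow cytometry, with 8–20 mice per group.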

[11] = test system: B cells in whole blood of dosed healthy individuals; test: Phase 1; format: in vivo, human
Summary of the method: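 Heparinised whole blood from trial participants (test compound or placebo, BID) was stimulated with 0.1 μg mL−1 dextran-conjugated anti-IgD (IA6-2) for 18–24 h at 37°C/5% CO2. Samples were stained for CD19 and CD69, RBC-lysed and fixed. CD69 on CD19+, CD27− and CD27+ B cells was standardised with MESF beads. Inhibition was calculated relative to pre-dose samples.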

BTK = BTK (Mus musculus, UniProt P35991); test: in vivo
[12] = Homo sapiens, B-cell, read-out: average (± SD) CD69 inhibition at 24 h post-last dose
[13] = Homo sapiens, B-cell, read-out: pre-dose average CD69 inhibition in naïve B cells

Chain of BTK (P35991 whole entry): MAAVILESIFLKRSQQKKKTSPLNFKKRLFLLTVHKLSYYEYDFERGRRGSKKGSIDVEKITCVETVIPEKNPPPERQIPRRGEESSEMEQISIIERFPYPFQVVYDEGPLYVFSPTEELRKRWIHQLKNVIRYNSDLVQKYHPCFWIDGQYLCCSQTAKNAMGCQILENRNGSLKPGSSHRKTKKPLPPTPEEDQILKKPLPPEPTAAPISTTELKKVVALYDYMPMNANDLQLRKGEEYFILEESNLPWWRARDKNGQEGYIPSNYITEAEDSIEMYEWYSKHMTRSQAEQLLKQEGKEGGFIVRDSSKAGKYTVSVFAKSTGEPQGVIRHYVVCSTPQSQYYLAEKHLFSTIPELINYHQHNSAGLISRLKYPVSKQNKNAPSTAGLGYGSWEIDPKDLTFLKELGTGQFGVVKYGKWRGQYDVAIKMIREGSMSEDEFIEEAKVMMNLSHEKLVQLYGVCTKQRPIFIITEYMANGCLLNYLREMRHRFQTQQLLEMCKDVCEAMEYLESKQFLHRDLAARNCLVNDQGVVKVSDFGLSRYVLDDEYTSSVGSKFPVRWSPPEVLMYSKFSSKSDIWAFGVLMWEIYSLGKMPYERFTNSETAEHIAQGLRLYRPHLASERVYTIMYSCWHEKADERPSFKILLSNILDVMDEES

Compound | IC50 [1] [nM] | IC50 [2] [nM] | IC50 [3] [nM] | IC50 [4] [nM] | inhibition of CD4+ or CD8+ T-cell activation (CD69) [5] | inhibition of T cell-dependent, antigen-independent B-cell activation (CD69) [6] | effect on B-cell proliferative responses (purified human B cells) | IC50 [7] [nM] | IC50 [8] [nM] | ED50 for NP-specific IgM antibody titres [9] [mg/kg] | frequency of total splenic B cells [10] | inhibition of CD69 upregulation in naïve B cells ([11]; 50 mg BID, 1 and 2 h post-dosing) | inhibition at 50 mg [11, 12] [%] | inhibition at 150 mg [11, 12] [%] | inhibition at 300 mg [11, 12] [%] | inhibition at 150 mg [11, 13] [%] | inhibition at 300 mg [11, 13] [%] | IC50 (BTK) [nM]
Cc1cc(-c2ccnc(Nc3cnn(C)c3)n2)ccc1CNC(=O)N1CC(OC(C)C)C1 [BIIB068] | 3500 |  |  |  |  |  |  |  |  |  |  |  |  |  |  |  |  | 
Cn1cc(Nc2nccc(-c3ccc4c(c3)CN(C3COC3)CC[C@H]4NC(=O)c3cn(C(C)(C)C)nn3)n2)cn1 [BIIB091] |  | 5.4 ± 0.5 | 16 ± 11 | 40 ± 24 | did not inhibit | did not inhibit | potently blocked | 22 ± 8 | 106 | 1.95 | unchanged | complete | -5.8 | 19 | -2.8 | ≥ 90 | ≥ 90 | 3.1

From paper PMC8204096 (Clinical & Translational Immunology, 2021)
